The IC50 is the concentration needed to halve the response being measured.

For one data set, the target named is Cytochrome P450 3A4 (Homo sapiens, UniProt P08684). The data set is described as follows: Inhibition of human hepatocyte microsome CYP3A4 using testosterone as substrate by HPLC/MS/MS method. Type of data set: ADME. The method, boiled down:
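Pooled human hepatocyte microsome preparation with an NADPH-regenerating system. Product analysed by HPLC/MS/MS. IC50 from a 4-parameter logistic fit of the dose-response data.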

In data set [1] the target is T1, Steroid 17-alpha-hydroxylase/17,20 lyase (Homo sapiens, UniProt P05093).
T1 sequence (P05093 whole entry): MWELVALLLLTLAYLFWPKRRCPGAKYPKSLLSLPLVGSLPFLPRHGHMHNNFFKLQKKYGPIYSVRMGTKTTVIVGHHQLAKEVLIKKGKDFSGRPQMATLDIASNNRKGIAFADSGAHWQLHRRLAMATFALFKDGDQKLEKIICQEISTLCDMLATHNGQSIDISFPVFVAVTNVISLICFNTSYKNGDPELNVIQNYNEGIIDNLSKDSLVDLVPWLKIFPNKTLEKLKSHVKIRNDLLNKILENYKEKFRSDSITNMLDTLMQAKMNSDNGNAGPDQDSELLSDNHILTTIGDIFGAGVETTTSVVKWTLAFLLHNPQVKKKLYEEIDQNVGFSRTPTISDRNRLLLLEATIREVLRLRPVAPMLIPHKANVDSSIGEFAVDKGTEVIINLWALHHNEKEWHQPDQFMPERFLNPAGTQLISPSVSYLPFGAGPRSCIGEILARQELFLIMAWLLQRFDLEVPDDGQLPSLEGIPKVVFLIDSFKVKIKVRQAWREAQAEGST
The data set is described as follows: Inhibition of human recombinant CYP17 lyase activity using 17alpha-hydroxypregnenolone as substrate by HPLC/MS/MS method. The method, boiled down: (§1)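 Recombinant human CYP17 expressed in a yeast microsome system, run with an NADPH-regenerating system. Hydroxylase and lyase products analysed by HPLC/MS/MS. IC50 from a 4-parameter logistic fit of the dose-response data.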

Data set [2] addresses T1, Steroid 17-alpha-hydroxylase/17,20 lyase. Description: Inhibition of human recombinant CYP17 hydroxylase activity by HPLC/MS/MS method. The essentials:
as §1

Data set [3] shares this target. Description: Selectivity ratio of IC50 for human recombinant CYP17 hydroxylase activity to IC50 for human recombinant CYP17 lyase activity. The essentials:
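Lyase selectivity expressed as human hydroxylase IC50 divided by human lyase IC50. Both values come from recombinant human CYP17 in a yeast microsome system, with products analysed by HPLC/MS/MS and 4-parameter logistic fitting.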

Data set [4] has as its system CYP3A4 versus CYP17 lyase. Description: Selectivity ratio of IC50 for human hepatocyte microsome CYP3A4 to IC50 for human recombinant CYP17 lyase activity. The conditions noted are these: read-out: Ratio IC50. Type of data set: ADME, cell-based. The essentials:
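Ratio of human CYP3A4 IC50 (pooled human hepatocyte microsomes) to human CYP17 lyase IC50 (recombinant enzyme, yeast microsomes). Both IC50 values from HPLC/MS/MS product analysis with a 4-parameter logistic fit.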

For data set [5], the target named is T2, Steroid 17-alpha-hydroxylase/17,20 lyase (Rattus norvegicus, UniProt P11715).
T2 sequence (P11715 whole entry): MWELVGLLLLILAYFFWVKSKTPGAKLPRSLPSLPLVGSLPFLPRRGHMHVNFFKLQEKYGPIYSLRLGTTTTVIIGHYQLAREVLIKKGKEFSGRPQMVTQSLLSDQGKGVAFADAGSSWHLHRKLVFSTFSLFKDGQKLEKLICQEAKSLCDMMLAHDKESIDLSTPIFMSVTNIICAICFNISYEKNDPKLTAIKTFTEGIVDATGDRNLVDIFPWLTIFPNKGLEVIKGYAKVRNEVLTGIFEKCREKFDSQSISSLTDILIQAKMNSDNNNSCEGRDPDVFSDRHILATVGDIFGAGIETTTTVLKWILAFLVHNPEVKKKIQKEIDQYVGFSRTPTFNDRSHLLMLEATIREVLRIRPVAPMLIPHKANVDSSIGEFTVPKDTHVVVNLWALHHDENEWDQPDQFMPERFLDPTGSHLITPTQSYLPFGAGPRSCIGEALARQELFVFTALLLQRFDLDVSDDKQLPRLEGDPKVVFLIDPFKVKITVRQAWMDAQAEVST
The data set is described as follows: Inhibition of rat testicular microsome CYP17 lyase activity using 17alpha-hydroxypregnenolone as substrate by HPLC/MS/MS method. The method, boiled down:
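Rat testicular microsome preparation with an NADPH-regenerating system. Product analysed by HPLC/MS/MS. IC50 taken from a 4-parameter logistic fit of the dose-response data.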

Data set [6] deals with Hamster. Description: Inhibition of CYP17 in gonadally-intact hamster assessed as testosterone level in serum at 50 mg/kg, po after 2 hrs by LC/MS/MS analysis (reference value: 1.98 +/- 0.057 ng/mL). The class given is functional, Cricetinae.
Data set [7] deals with Hamster. The data set is described as follows: Inhibition of CYP17 in gonadally-intact hamster assessed as progesterone level in serum at 50 mg/kg, po after 2 hrs by LC/MS/MS analysis (reference value: 1.02 +/- 0.05 ng/mL). Type of data set: functional, Cricetinae.
The target in data set [8] is T2, Steroid 17-alpha-hydroxylase/17,20 lyase. The data set is described as follows: Inhibition of rat testicular microsome CYP17 hydroxylase activity by HPLC/MS/MS method. The method, boiled down: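 Rat testicular microsomal preparation as the enzyme source, with an NADPH-regenerating system. Reaction product was analysed by HPLC/MS/MS. IC50 was derived from a 4-parameter logistic fit of the dose-response data.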

A short description of data set [9]: Metabolic stability in human liver microsomes assessed as compound remaining after 60 mins. Type of data set: ADME. The conditions noted are these: read-out: Stability. The essentials:
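Incubation in human liver microsomes for 60 min. Read-out is the percentage of parent compound remaining.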
(Liver microsomes are vesicles of endoplasmic reticulum, rich in cytochrome P450 enzymes.)

For data set [10], the system named is CYP3A4 versus CYP17 lyase. The data set is described as follows: Selectivity ratio of IC50 for human hepatocyte microsome CYP3A4 to IC50 for rat testicular microsome CYP17 lyase activity.

Chain of Cytochrome P450 3A4 (P08684 whole entry): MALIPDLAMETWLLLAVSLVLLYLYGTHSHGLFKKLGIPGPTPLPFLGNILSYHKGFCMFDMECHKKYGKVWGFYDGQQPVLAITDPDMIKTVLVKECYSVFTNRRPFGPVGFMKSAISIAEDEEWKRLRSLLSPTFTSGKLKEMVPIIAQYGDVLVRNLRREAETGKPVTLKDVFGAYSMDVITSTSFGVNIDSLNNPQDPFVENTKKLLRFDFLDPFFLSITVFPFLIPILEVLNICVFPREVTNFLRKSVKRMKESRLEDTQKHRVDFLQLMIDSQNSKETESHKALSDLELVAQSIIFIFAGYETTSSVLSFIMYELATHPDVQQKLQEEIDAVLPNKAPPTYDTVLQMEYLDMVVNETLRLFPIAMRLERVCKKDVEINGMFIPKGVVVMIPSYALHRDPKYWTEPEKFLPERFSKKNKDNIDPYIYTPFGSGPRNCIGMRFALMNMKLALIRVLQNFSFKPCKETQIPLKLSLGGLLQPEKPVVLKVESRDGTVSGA

As to `CC(C)C(O)(c1ccc2cc(OCC(F)(F)F)ccc2c1)c1c[nH]nn1` (racemic), the IC50 against Cytochrome P450 3A4 is no less than 195000 nM; in data set [1] it was 570 nM; in data set [2] it was 1000 nM. Besides, in data set [3], the “Ratio IC50” value came to 1.8. Besides, in [4], the selectivity ratio was no less than 340.

In the case of `COc1cc2ccc(C(O)(c3nc[nH]n3)C(C)C)cc2cc1OC` (racemic), the IC50 amounted to 7100 nM in [5] and 100000 nM against Cytochrome P450 3A4.

For `CC(=O)O[C@H]1CC[C@@]2(C)C(=CC[C@@H]3[C@@H]2CC[C@]2(C)C(c4cccnc4)=CC[C@@H]32)C1` [ABIRATERONE ACETATE], the Activity in the data set on Hamster [6] was found to be 0.3 ng/mL; in the data set with Hamster [7], 2.1 ng/mL.

For `COc1cc2ccc(C(O)(c3cnco3)C(C)C)cc2cc1OC` (racemic), the results for the 50% inhibitory concentration (IC50) (in data set [5]; against Cytochrome P450 3A4) were 86 nM and 6500 nM, respectively.

Consider `CC(C)[C@](O)(c1ccc2cc(OC(F)F)c(OC(F)F)cc2c1)c1c[nH]nn1` [SEVITERONEL], for which the Activity with Hamster [6] worked out at 0.37 ng/mL; in the data set on Hamster [7] it was 1.2 ng/mL.

At Cytochrome P450 3A4, `COc1cc2ccc(C(O)(c3ccncn3)C(C)C)cc2cc1OC` (racemic) returned an IC50 of 18000 nM.

Turning to `COc1cc2ccc(C(O)(c3c[nH]cn3)C(C)C)cc2cc1OC` (racemic), the IC50 in [8] was 140 nM; in data set [5], 29 nM; on Cytochrome P450 3A4, 1600 nM; in [1], 50 nM; in data set [2] it was 220 nM. Further, in data set [3], the “Ratio IC50” value amounted to 4.4. Besides, the selectivity ratio in [4] stood at 32. The Activity was determined as 0.3 ng/mL with Hamster [6] and 3.9 ng/mL with Hamster [7].

Turning to `COc1cc2ccc(C(O)(c3cn[nH]c3)C(C)C)cc2cc1OC` (racemic), the results for the IC50 (in data set [5]; against Cytochrome P450 3A4) were 430 nM and 27000 nM, respectively.

Turning to `COc1cc2ccc(C(O)(c3cccnc3)C(C)C)cc2cc1OC` (racemic), the IC50 in data set [5] is 4200 nM; against Cytochrome P450 3A4, 9400 nM.

As to `CC(C)C(O)(c1ccc2cc(-c3cccs3)ccc2c1)c1c[nH]nn1` (racemic), the 50% inhibitory concentration (IC50) at Cytochrome P450 3A4 was 81000 nM; in [1] it was greater than 4000 nM; in data set [2], 13000 nM. Moreover, the “Ratio IC50” value in data set [3] is listed as less than 3. Also, in data set [4], the selectivity ratio is less than 20.

For the compound `COc1cc2ccc(C(O)(c3ccncc3)C(C)C)cc2cc1OC` (racemic), the IC50 in data set [5] was 60 nM; at Cytochrome P450 3A4 it was 4500 nM.

`CC(C)C(O)(c1ccc2cc(OC(F)F)ccc2c1)c1c[nH]nn1` (racemic): the IC50 at Cytochrome P450 3A4 was found to be 14000 nM; in [1], 330 nM; in [2], 74 nM. In [3], the “Ratio IC50” value is given as 0.22. For the same compound, the selectivity ratio in [4] was determined as 42.

In turn, `COc1cc2ccc(C(O)(c3cncs3)C(C)C)cc2cc1OC` (racemic) registered an IC50 on Cytochrome P450 3A4 of 770 nM.

As to `CC(C)C(O)(c1ccc2cc(OC(F)F)c(OC(F)F)cc2c1)c1c[nH]nn1` (racemic), the 50% inhibitory concentration (IC50) in data set [1] was 170 nM; in data set [2] it was 690 nM. Moreover, the remaining at 1 h in [9] stood at 54%.

Consider `COc1cc2ccc(C(O)(c3c[nH]nn3)C(C)C)cc2cc1OC` (racemic), for which the figures for the IC50 (against Cytochrome P450 3A4; in data set [1]; in data set [2]) were 57000 nM, 180 nM and 2300 nM, respectively. Besides, the selectivity ratio came out at 317 in [10] and 320 in data set [4]. In addition, in [3], the “Ratio IC50” value is recorded as 13. Further, the remaining at 1 h in [9] is 29%.

As for `COc1cc2ccc(C(O)(c3cc[nH]n3)C(C)C)cc2cc1OC` (racemic), the IC50 in data set [5] stood at 1600 nM; at Cytochrome P450 3A4, 1800 nM.

`CC(C)C(O)(c1ccc2cc(OCC(F)(F)F)c(OCC(F)(F)F)cc2c1)c1c[nH]nn1` (racemic): the figures for the half-inhibitory concentration (IC50) (at Cytochrome P450 3A4; in data set [1]; in data set [2]) were 25000 nM, 310 nM and 3700 nM, respectively. Besides, in data set [3], the “Ratio IC50” value is 12. Besides, the selectivity ratio in [4] was 80.

On to `CC(C)C(O)(c1ccc2cc(-c3cnco3)ccc2c1)c1c[nH]nn1` (racemic), for which the figures for the IC50 (against Cytochrome P450 3A4; in data set [1]; in data set [2]) were 102000 nM, 940 nM and 13000 nM, respectively. Further, the “Ratio IC50” value in [3] is listed as 14. Moreover, the selectivity ratio in data set [4] worked out at 110.
